# Source: PubChem BioAssay
# Most compounds without a hit are left out; they make up all but 3.5% or so of the library.
# RGS4 inh: human RGS4 inhibition; HEK293 M3R/RGS4 inducible, Fluo-4 calcium flux; stronger effect = higher value; triggered by carbachol at its EC20; B-score at 10 µM; 0.45% of 310,000 active; AID 463165;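 active means B-score, a plate-corrected calcium signal, over three deviations above library mean, with baseline fluorescence within five deviations of library mean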;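 further: RGS4 expression induced by doxycycline in cells with stable M3 receptor; B-score is computed from the integrated fluorescence ratio over baseline after carbachol; higher B-score means a larger calcium signal and so more RGS4 inhibition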
# Target sequence (P49798 whole entry, looked up): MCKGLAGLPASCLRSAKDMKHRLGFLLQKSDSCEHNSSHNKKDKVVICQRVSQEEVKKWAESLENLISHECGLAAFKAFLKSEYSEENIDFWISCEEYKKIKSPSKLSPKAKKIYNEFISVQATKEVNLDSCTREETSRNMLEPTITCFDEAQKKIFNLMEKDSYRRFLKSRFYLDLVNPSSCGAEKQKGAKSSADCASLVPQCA
# RGS4 act: potentiators or activators of RGS4 | B-score at 10 µM | HEK293 M3R/inducible RGS4, carbachol calcium flux Fluo4; stronger effect = lower value | AID 463111 | 0.92% of 310,000 active;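 active means B-score of the integrated calcium signal more than 4 SD below the library mean, with starting fluorescence not abnormally high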;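 further: negative B-score means reduced calcium response which marks RGS4 activation or potentiation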
#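 Material: M3R-expressing HEK293 line, RGS4 induced by doxycycline | Schedule: Overnight RGS4 induction, 30 min dye load 37 °C, 20 min compound RT | Measured by: Fluo4 fluorescence kinetic imaging of calcium | Read-out: Integrated calcium ratio converted to B score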
# MrgX1 ag: agonists of human MrgX1 receptor; B-score at 10 µM; MrgX1-HEK293 cells, Fluo-4 calcium fluorescence, agonist mode; stronger effect = higher value; AID 588627; Q96LB2; 0.44% of 310,000 active;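 active means calcium response B-score plate-corrected fluorescence ratio at least 3 library SD, with starting fluorescence B-score inside 5 SD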
# Target sequence (Q96LB2 whole entry, looked up): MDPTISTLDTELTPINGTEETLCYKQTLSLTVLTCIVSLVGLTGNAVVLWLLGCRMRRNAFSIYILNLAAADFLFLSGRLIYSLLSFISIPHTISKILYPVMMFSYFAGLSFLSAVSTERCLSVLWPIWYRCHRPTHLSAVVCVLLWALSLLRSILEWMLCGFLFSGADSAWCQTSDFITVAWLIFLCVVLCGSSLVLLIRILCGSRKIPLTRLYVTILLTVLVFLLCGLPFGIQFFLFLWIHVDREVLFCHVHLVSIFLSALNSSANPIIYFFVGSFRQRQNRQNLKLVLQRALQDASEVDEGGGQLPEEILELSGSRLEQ
#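 Test system: HEK293 cells stably expressing human MrgX1 receptor; amount: 15,000 cells per well; doses: compound delivered in addition one of three; times: overnight plating before 1 h dye loading; detection: Fluo-4 NW calcium-flux fluorescence, kinetic read; read-out basis: B-scored fluorescence response ratio; controls: positive and negative controls per plate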
# MrgX1 antag: antagonists of human MrgX1 receptor; MRGX1-HEK293 calcium flux, Fluo-4, BAM8-22 antagonism; stronger effect = lower value; B-score at 10 µM; AID 588676; 1.3% of 310,000 active; Q96LB2;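 active means calcium-response B-score plate-corrected more than 3 library SD below zero, starting fluorescence within 5 deviations, no agonist response on first addition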;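 further: peak minus trough fluorescence over baseline after final BAM8-22 challenge near maximal dose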
# MrgX1 allo act: allosterically activates human MrgX1 receptor signaling; Q96LB2; MrgX1-HEK293, Fluo-4 calcium flux, FDSS; stronger effect = higher value; B-score at 10 µM; 0.63% of 310,000 active; AID 588675;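 active means plate-corrected calcium response at least 3 library SD above typical, normal starting fluorescence, not activating the receptor alone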;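 further: compound read alongside a low EC10 to EC30 dose of BAM8-22 agonist; peak minus trough fluorescence over baseline measured at the second addition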
# MrgX1 antag conf: human MrgX1 receptor antagonism, re-confirmation screen; shares compounds with MrgX1 antag; MrgX1-HEK293, BAM8-22 calcium flux, Fluo-4; stronger effect = lower value; remaining BAM8-22 calcium response % of control (stronger effect = lower value), % at 10 µM; 19% of 2,300 active;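 active means remaining agonist calcium response no higher than 100% minus 3 SD of agonist-only control wells, with starting fluorescence near control levels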;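 further: agonist BAM8-22 given at a near maximal EC90 to ECmax level; peak minus minimum fluorescence divided by baseline after agonist addition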
# HEK293 Ca flux: counter-screen for MrgX1 antagonists: effect in parental HEK293 cells; shares compounds with MrgX1 antag; Fluo-4 calcium fluorescence, FDSS; fluorescence ratio F(max-min)/F0 at 10 µM; 2% of 4,000 active;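 active means duplicate-averaged calcium fluorescence ratio at least three times the standard deviation of buffer wells, a nonspecific response in parental cells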
# HEK293 Ca counter: MrgX1 allosteric activator counter-screen hit in parental HEK293 cells | fluorescence ratio F(max-min)/F0 at 10 µM | 0.4% of 4,000 active | parental HEK293 calcium flux, Fluo-4 fluorescence ratio; stronger effect = higher value | AID 624114 | shares compounds with MrgX1 antag;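 active means calcium fluorescence ratio, averaged over duplicates, at least 3 SD of the buffer-well ratio, meaning a nonspecific response in receptor-free cells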;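 further: untransfected parental HEK293 lacking MrgX1 used as counterscreen for MrgX1 allosteric activators; fluorescence change taken during the second addition on a kinetic imager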
# HEK293 Ca cntr2: counter-screen for MrgX1 activators: effect in parental HEK293 cells; shares compounds with MrgX1 antag; Fluo-4 calcium fluorescence (FDSS); stronger effect = higher value; fluorescence ratio F(max-min)/F0 at 10 µM; 8.7% of 4,000 active;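 active means calcium fluorescence ratio at least three times the spread of buffer wells, meaning a non-specific response in parental cells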
# Numbers without * were called inactive; i = inactive; . = no result given.
SMILES,RGS4 inh,RGS4 act,MrgX1 ag,MrgX1 antag,MrgX1 allo act,MrgX1 antag conf,HEK293 Ca flux,HEK293 Ca counter,HEK293 Ca cntr2
CCCC(C)NC(=O)c1ccc(F)cc1 (stereo not given),i,i,i,i,i,.,.,.,.
COCCn1c(C)cc(C(=O)CSc2ncn[nH]2)c1C,i,i,i,-5.1*,i,i,i,i,i
C=CCOc1c(Cl)cc(C(=S)N2CCCC2)cc1OCC,i,i,i,-6.9*,i,i,i,i,i
CCCCC(=O)NC(=S)Nc1ccccc1N1CCCCC1,i,i,i,i,i,.,.,.,.
O=C(Cn1cnc([N+](=O)[O-])c1)NCc1ccc(F)cc1,i,i,i,i,i,.,.,.,.
COc1ccccc1NC(=O)Cc1noc(CSc2nnc(N)s2)n1,i,i,i,-7.7*,i,i,i,i,i
COc1ccc(C2C(C(=O)c3ccco3)=C(O)C(=O)N2c2nnc(C)s2)cc1 (stereo not given),i,i,i,i,i,.,.,.,.
CCN(CC(=O)Nc1ccc(NC(C)=O)cc1)C(=O)c1ccc2ccccc2c1,i,i,i,-5.1*,i,i,i,i,i
CCOc1ccc(S(=O)(=O)Nc2ccc(S(=O)(=O)N3CCCCC3)cc2)cc1,i,i,i,-5.3*,i,i,i,i,i
Cc1cc(C)cc(N2C(=O)C3CC=CCC3C2=O)c1 (stereo not given),i,i,i,-5.2*,i,i,i,i,i
CCOC(=O)CSc1nnc(CNC(=O)c2cccc(C)c2)n1C,i,i,i,i,i,.,.,.,.
O=C(Cn1c(C(F)(F)F)nc2ccccc21)Nc1ccccc1C(=O)O,i,i,i,-5.8*,i,i,i,i,i
Cc1ccc(S(=O)(=O)Nc2cc3c(cc2C#N)OCO3)cc1C(N)=O,i,i,i,i,i,.,.,.,.
Cc1cc(C)c(C)c(S(=O)(=O)N2CCC(C(=O)NCC(c3ccccc3)N(C)C)CC2)c1C (stereo not given),i,i,i,i,i,.,.,.,.
O=C(NC1CCCN(c2ccc(C(F)(F)F)cn2)C1)c1ccnc(Cl)c1 (stereo not given),i,i,i,-4.9*,i,84%*,i,i,i
CCN(Cc1ccccc1)S(=O)(=O)c1ccc2oc(C(=O)O)c(C)c2c1,i,i,i,-5.2*,i,i,i,i,i
C[N+]1(CCCOC(=O)C2(c3ccccc3)CCCC2)CCOCC1,i,i,i,i,i,.,.,.,.
Cc1nc(CNS(=O)(=O)c2ccccc2F)cs1,i,i,i,-4.6*,i,i,i,i,i
COC(=O)c1ccc(Oc2nc(Nc3ccc(C)c(C)c3)nc(N(C)C)n2)cc1,i,i,i,i,i,.,.,.,.
CCOC(=O)N1CCN(C(=O)c2ccccc2N(C)S(C)(=O)=O)CC1,i,i,i,-7.6*,i,i,i,i,i
COc1cc2c(cc1OC)C(C)N(C(=O)c1cc(C)on1)CC2 (stereo not given),i,i,i,-6.3*,i,85%*,i,i,i
O=C(Nc1cccnc1)c1cccc(S(=O)(=O)N2CCc3ccccc32)c1,i,i,i,i,i,.,.,.,.
CCN(C(=O)Cc1c(C(=O)O)n(C)c2ccccc12)c1ccc(F)cc1,i,i,i,-5*,i,i,i,i,i
CCCN1CCN(c2nc(-c3cccs3)nc3ccccc23)CC1,i,i,i,i,i,.,.,.,.
O=C(Nc1nnc(C2CC2)s1)c1ccc(Cl)c(S(=O)(=O)N2CCc3ccccc3C2)c1,i,i,i,-6.4*,i,63%*,i,i,i
SMILES,RGS4 inh,RGS4 act,MrgX1 ag,MrgX1 antag,MrgX1 allo act,MrgX1 antag conf,HEK293 Ca flux,HEK293 Ca counter,HEK293 Ca cntr2
Cc1ccc(S(=O)(=O)NCC(=O)N(CCc2ccccc2)CC(=O)NCc2ccco2)cc1,i,i,.,.,.,.,.,.,.
CCC(C)[C@H](NC(=O)N1CCn2c1nc1ccccc12)C(=O)NCc1ccccc1 (stereo not given in full),i,i,i,i,i,.,.,.,.
Cc1cc(C)cc(-c2nnc(SCC(=O)N3CCN(C(=O)c4ccco4)CC3)o2)c1,i,i,i,-6.3*,i,i,i,i,i
Cc1sc2nc(SCC(=O)N3CCOCC3)[nH]c(=O)c2c1-c1ccccc1,i,i,i,-5.1*,i,i,i,i,i
Cc1ccc(Cc2cnc(N3C(=N)SC(c4ccccc4)C3=O)s2)cc1 (stereo not given),i,i,i,-5.2*,i,i,i,i,i
Cc1ccc(S(=O)(=O)NC(C(=O)Oc2ccc3c(C)c(Cl)c(=O)oc3c2)c2ccccc2)cc1 (stereo not given),i,i,i,i,i,.,.,.,.
Cc1cc(N=Nc2ccccc2C(=O)O)c(C)c(C)c1O,i,i,i,-6.9*,i,i,i,i,i
O=C(Nc1cccnc1)c1ccc(COc2ccccc2Br)cc1,i,i,i,-7.4*,i,i,i,i,i
O=C(CSc1nnc(CNC(=O)c2cccc(C(F)(F)F)c2)o1)NC1CCCCC1,i,i,i,i,i,.,.,.,.
Cc1cnc(C(=O)OCC(=O)c2csc(N3CCCCC3)n2)cn1,i,i,i,-5.7*,i,i,i,i,i
Cc1ccccc1C(=O)Nc1cccc(C(=O)Nc2ccccc2C(=O)O)c1,i,i,i,i,i,.,.,.,.
CCCCNC(=O)c1ccc(S(=O)(=O)c2ccc(Cl)cc2)c(NC(C)=O)c1,i,i,i,i,i,.,.,.,.
Cc1ccc(S(=O)(=O)NCCc2ccncc2)cc1C,i,i,i,i,i,.,.,.,.
COc1ccccc1-c1ccc(=O)n(CC(=O)NC2CCc3ccccc32)n1 (stereo not given),i,i,i,i,i,.,.,.,.
O=C(CNC(=O)c1ccccc1)NCC(=O)OCC(=O)c1ccc(F)cc1,i,i,i,-4.8*,i,i,i,i,i
COc1ccc(S(=O)(=O)NC2CCCC2)cc1C(N)=O,i,i,i,i,i,.,.,.,.
COC(=O)C(CC(C)C)NC(=O)c1cccs1 (stereo not given),i,i,i,i,i,.,.,.,.
